Columns and labels:
Type in all cases: functional
Staphylococcus aureus [1] = assay: Antimicrobial activity against Staphylococcus aureus ATCC 29213 assessed as reduction in microbial growth measured after 20 hrs by CLSI based broth microdilution method
In short: (§1)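 Broth microdilution per CLSI in cation-adjusted Mueller-Hinton broth. Two-fold serial dilutions from 256 to 0.25 μg/mL, inoculum about 5 × 10⁵ CFU/mL. Read after 20 h at 37 °C. MIC is the lowest concentration with no visible growth. Run in duplicate.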

Staphylococcus aureus [2] = assay: Antimicrobial activity against Staphylococcus aureus ATCC 25923 assessed as reduction in microbial growth measured after 20 hrs by CLSI based broth microdilution method; in short: as §1
Acinetobacter baumannii = assay: Antimicrobial activity against Acinetobacter baumannii ATCC 19606 assessed as reduction in microbial growth measured after 20 hrs by CLSI based broth microdilution method; in short: as §1
Escherichia coli = assay: Antimicrobial activity against Escherichia coli ATCC 25922 assessed as reduction in microbial growth measured after 20 hrs by CLSI based broth microdilution method; in short: as §1
Enterococcus faecalis = assay: Antimicrobial activity against Enterococcus faecalis ATCC 19433 assessed as reduction in microbial growth measured after 20 hrs by CLSI based broth microdilution method; in short: as §1
Enterobacter cloacae = assay: Antimicrobial activity against Enterobacter cloacae ATCC 13047 assessed as reduction in microbial growth measured after 20 hrs by CLSI based broth microdilution method; in short: as §1
Streptococcus pneumoniae = assay: Antimicrobial activity against Streptococcus pneumoniae ATCC 49619 assessed as reduction in microbial growth measured after 20 hrs by CLSI based broth microdilution method
Klebsiella pneumoniae = assay: Antimicrobial activity against Klebsiella pneumoniae ATCC 700603 assessed as reduction in microbial growth measured after 20 hrs by CLSI based broth microdilution method; in short: as §1
Pseudomonas aeruginosa = assay: Antimicrobial activity against Pseudomonas aeruginosa ATCC 27853 assessed as reduction in microbial growth measured after 20 hrs by CLSI based broth microdilution method; in short: as §1

MIC (Staphylococcus aureus [1])	MIC (Staphylococcus aureus [2])	MIC (Acinetobacter baumannii)	MIC (Escherichia coli)	MIC (Enterococcus faecalis)	MIC (Enterobacter cloacae)	MIC (Streptococcus pneumoniae)	MIC (Klebsiella pneumoniae)	MIC (Pseudomonas aeruginosa)	SMILES
128 µg/mL	> 256 µg/mL	> 256 µg/mL	> 256 µg/mL	> 256 µg/mL	> 256 µg/mL	128 µg/mL	> 256 µg/mL	> 256 µg/mL	OC(CNCCNc1ccccc1C(F)(F)F)COCc1cccc(C(F)(F)F)c1.OC(CNCCNc1ccccc1C(F)(F)F)COCc1cccc(C(F)(F)F)c1 (stereo not given)
32 µg/mL	32 µg/mL	32 µg/mL	64 µg/mL	16 µg/mL	64 µg/mL	16 µg/mL	> 256 µg/mL	> 256 µg/mL	OC(CNCCNc1ccc(C(F)(F)F)cn1)CNc1ccc(C(F)(F)F)cc1 (stereo not given)
128 µg/mL	> 256 µg/mL	> 256 µg/mL	> 256 µg/mL	> 256 µg/mL	> 256 µg/mL	128 µg/mL	> 256 µg/mL	> 256 µg/mL	N#Cc1ccc(OCC(O)CNCCNc2ccccc2C(F)(F)F)cc1 (stereo not given)
64 µg/mL	128 µg/mL	256 µg/mL	256 µg/mL	128 µg/mL	256 µg/mL	32 µg/mL	> 256 µg/mL	> 256 µg/mL	O=[N+]([O-])c1ccc(OCC(O)CNCCNc2cccc(C(F)(F)F)n2)cc1 (stereo not given)
128 µg/mL	256 µg/mL	> 256 µg/mL	> 256 µg/mL	256 µg/mL	> 256 µg/mL	128 µg/mL	> 256 µg/mL	> 256 µg/mL	O=[N+]([O-])c1ccc(OCC(O)CNCCNc2nccc(C(F)(F)F)n2)cc1 (stereo not given)
> 256 µg/mL	> 256 µg/mL	> 256 µg/mL	> 256 µg/mL	> 256 µg/mL	> 256 µg/mL	128 µg/mL	> 256 µg/mL	> 256 µg/mL	OC(CNCCNc1nccc(C(F)(F)F)n1)COc1ccccc1 (stereo not given)
32 µg/mL	64 µg/mL	64 µg/mL	64 µg/mL	32 µg/mL	64 µg/mL	32 µg/mL	> 256 µg/mL	> 256 µg/mL	OC(CNCCNc1ccccc1C(F)(F)F)COc1ccccc1C(F)(F)F (stereo not given)
64 µg/mL	64 µg/mL	128 µg/mL	> 256 µg/mL	64 µg/mL	> 256 µg/mL	32 µg/mL	> 256 µg/mL	> 256 µg/mL	OC(CNCCNc1nccc(C(F)(F)F)n1)COc1ccc(C(F)(F)F)cc1 (stereo not given)
256 µg/mL	256 µg/mL	> 256 µg/mL	> 256 µg/mL	> 256 µg/mL	> 256 µg/mL	128 µg/mL	> 256 µg/mL	> 256 µg/mL	O=[N+]([O-])c1ccc(OCC(O)CNCCNc2ncc(C(F)(F)F)cn2)cc1 (stereo not given)
32 µg/mL	64 µg/mL	128 µg/mL	64 µg/mL	64 µg/mL	256 µg/mL	32 µg/mL	> 256 µg/mL	> 256 µg/mL	OC(CNCCNc1ccc(C(F)(F)F)cn1)COCc1cccc(C(F)(F)F)c1 (stereo not given)
> 256 µg/mL	> 256 µg/mL	> 256 µg/mL	> 256 µg/mL	> 256 µg/mL	> 256 µg/mL	> 256 µg/mL	> 256 µg/mL	> 256 µg/mL	OC(CNCCNc1ccc(-c2ccccc2)cc1)COc1ccc(C(F)(F)F)cc1 (stereo not given)
64 µg/mL	64 µg/mL	64 µg/mL	64 µg/mL	64 µg/mL	128 µg/mL	32 µg/mL	> 256 µg/mL	> 256 µg/mL	OC(CNCCNc1ccccc1C(F)(F)F)COCc1ccc(C(F)(F)F)cc1 (stereo not given)
64 µg/mL	64 µg/mL	128 µg/mL	128 µg/mL	128 µg/mL	128 µg/mL	64 µg/mL	> 256 µg/mL	> 256 µg/mL	OC(CNCCNc1ccc(C(F)(F)F)cn1)COCc1ccccc1C(F)(F)F (stereo not given)
8 µg/mL	16 µg/mL	32 µg/mL	16 µg/mL	8 µg/mL	128 µg/mL	4 µg/mL	> 256 µg/mL	> 256 µg/mL	OC(CNCCSc1ccccc1C(F)(F)F)COc1ccc(C(F)(F)F)cc1 (stereo not given)
256 µg/mL	> 256 µg/mL	> 256 µg/mL	> 256 µg/mL	> 256 µg/mL	> 256 µg/mL	128 µg/mL	> 256 µg/mL	> 256 µg/mL	OC(CNCCNc1nccc(C(F)(F)F)n1)COc1ccc(F)cc1 (stereo not given)
64 µg/mL	64 µg/mL	64 µg/mL	64 µg/mL	64 µg/mL	128 µg/mL	32 µg/mL	> 256 µg/mL	> 256 µg/mL	O=S(=O)(NCCNCC(O)COc1ccc(C(F)(F)F)cc1)c1ccccc1C(F)(F)F (stereo not given)
> 256 µg/mL	> 256 µg/mL	> 256 µg/mL	> 256 µg/mL	> 256 µg/mL	> 256 µg/mL	> 256 µg/mL	> 256 µg/mL	> 256 µg/mL	OC(CNCCNc1cccc(C(F)(F)F)c1)COc1ccc(C(F)(F)F)cc1 (stereo not given)
> 256 µg/mL	> 256 µg/mL	> 256 µg/mL	> 256 µg/mL	> 256 µg/mL	> 256 µg/mL	256 µg/mL	> 256 µg/mL	> 256 µg/mL	COC(=O)c1ccc(OCC(O)CNCCNc2nccc(C(F)(F)F)n2)cc1 (stereo not given)
32 µg/mL	64 µg/mL	256 µg/mL	128 µg/mL	32 µg/mL	256 µg/mL	8 µg/mL	> 256 µg/mL	> 256 µg/mL	OC(CNCCNc1ccc(C(F)(F)F)cc1)COc1ccc(C(F)(F)F)cc1 (stereo not given)
128 µg/mL	256 µg/mL	256 µg/mL	256 µg/mL	256 µg/mL	256 µg/mL	128 µg/mL	> 256 µg/mL	> 256 µg/mL	OC(CNCCNc1ccc(C(F)(F)F)cn1)COCc1ccccc1 (stereo not given)
32 µg/mL	32 µg/mL	128 µg/mL	128 µg/mL	128 µg/mL	128 µg/mL	64 µg/mL	> 256 µg/mL	> 256 µg/mL	O=[N+]([O-])c1ccc(OCC(O)CNCCNc2ccc(C(F)(F)F)cn2)cc1 (stereo not given)
8 µg/mL	16 µg/mL	32 µg/mL	32 µg/mL	32 µg/mL	64 µg/mL	16 µg/mL	> 256 µg/mL	> 256 µg/mL	OC(CNCCNc1ccc(C(F)(F)F)cn1)CSCc1ccc(C(F)(F)F)cc1 (stereo not given)
32 µg/mL	32 µg/mL	64 µg/mL	128 µg/mL	32 µg/mL	128 µg/mL	16 µg/mL	> 256 µg/mL	> 256 µg/mL	OC(CNCCNc1ccc(C(F)(F)F)cn1)COCc1ccc(C(F)(F)F)cc1 (stereo not given)
> 256 µg/mL	> 256 µg/mL	> 256 µg/mL	> 256 µg/mL	> 256 µg/mL	> 256 µg/mL	> 256 µg/mL	> 256 µg/mL	> 256 µg/mL	O=[N+]([O-])c1ccc(OCC(O)CNCCNc2ncccn2)cc1 (stereo not given)
128 µg/mL	128 µg/mL	> 256 µg/mL	> 256 µg/mL	128 µg/mL	256 µg/mL	64 µg/mL	> 256 µg/mL	> 256 µg/mL	O=[N+]([O-])c1ccc(OCC(O)CNCCNc2cc(C(F)(F)F)ccn2)cc1 (stereo not given)
